# Calls of active or inactive are those of the source. No cut-off for these calls is given here.
# How the values were obtained:
# Mus musculus [1] = assay: Antiallergic activity in house dust mite-induced allergic airway disease BALB/c mouse model assessed as reduction in airway inflammation at 1 mg/kg, ip qd after 17 days; type: functional, organism-based; design: dose 1 mg/kg
# [2] = target: T1, Prostaglandin D2 receptor 2 (Homo sapiens, UniProt Q9Y5Y4); assay: Antagonist activity at human recombinant CRTh2 expressed in CHO-K1 cells by cAMP TR FRET assay; type: functional, cell-based
# T1 sequence (Q9Y5Y4 whole entry): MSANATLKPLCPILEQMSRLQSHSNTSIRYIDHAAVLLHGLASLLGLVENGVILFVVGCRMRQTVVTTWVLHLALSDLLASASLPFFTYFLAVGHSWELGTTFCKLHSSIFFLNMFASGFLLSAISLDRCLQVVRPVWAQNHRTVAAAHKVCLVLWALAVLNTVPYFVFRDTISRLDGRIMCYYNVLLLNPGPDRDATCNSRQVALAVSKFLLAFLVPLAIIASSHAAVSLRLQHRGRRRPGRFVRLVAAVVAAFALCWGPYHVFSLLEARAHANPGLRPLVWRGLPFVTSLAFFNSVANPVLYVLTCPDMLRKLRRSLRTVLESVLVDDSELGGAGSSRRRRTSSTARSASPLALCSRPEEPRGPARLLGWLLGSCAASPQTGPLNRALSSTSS
# [3] = Oral bioavailability in rat at 10 mg/kg; type: ADME, organism-based; conditions: in vivo
# [4] = Clearance in rat at 2 mg/kg, iv and 10 mg/kg, po; type: ADME, organism-based; conditions: in vivo
# [5] = Drug excretion in dog feces assessed as drug recovery at 5 mg/kg, iv measured after 24 hrs by LC-MS analysis; type: ADME, organism-based, Canis lupus familiaris; design: dose 5 mg/kg, route intravenous; conditions: faeces, read-out: Drug recovery
# In short: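 Dogs given a single intravenous dose of 5 mg/kg; unchanged parent drug measured in the feces.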
# Hepatocyte [6] = assay: In vitro intrinsic biliary clearance in sandwich cultured human hepatocytes measured; type: ADME, cell-based, Bile
# In short: (§1)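 Sandwich-cultured hepatocytes incubated with substrate at 1–50 μM (rat) or 1–10 μM (human), with and without Ca2+. Biliary excretion taken as the difference in cellular accumulation between the two conditions. Intrinsic biliary clearance calculated as amount excreted into bile divided by substrate concentration over time.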
# [7] = Drug excretion in rat bile assessed as drug recovery at 5 mg/kg, iv measured after 24 hrs by LC-MS analysis; type: ADME, organism-based; design: dose 5 mg/kg, route intravenous; conditions: read-out: Drug recovery
# In short: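 Bile duct-cannulated rats given a single iv dose of 5 mg/kg; parent drug recovered in bile and urine over 24 h.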
# [8] = Volume of distribution at steady state in dog at 2 mg/kg, iv; type: ADME, organism-based, Canis lupus familiaris; design: dose 2 mg/kg, route intravenous; conditions: in vivo, read-out: Vdss
# [9] = Volume of distribution at steady state in monkey at 2 mg/kg, iv; type: ADME, organism-based, Macaca mulatta; design: dose 2 mg/kg, route intravenous; conditions: rhesus monkey, in vivo, read-out: Vdss
# [10] = Cmax in monkey at 10 mg/kg, po; type: ADME, organism-based, Macaca mulatta; design: dose 10 mg/kg, route oral; conditions: rhesus monkey, in vivo
# In short: (§2)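 Single intravenous dose of 2 mg/kg and single oral dose of 10 mg/kg, given separately, in rat, dog and monkey. Clearance and half-life taken from the iv arm; Cmax from the oral arm.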
# [11] = Oral bioavailability in monkey at 10 mg/kg; type: ADME, organism-based, Macaca mulatta; conditions: rhesus monkey, in vivo
# Hepatocyte [12] = assay: In vitro intrinsic biliary clearance in sandwich cultured rat hepatocytes measured; type: ADME, cell-based, Bile; in short: as §1
# [13] = Half life in dog at 2 mg/kg, iv; type: ADME, organism-based, Canis lupus familiaris; design: dose 2 mg/kg, route intravenous; conditions: in vivo; in short: as §2
# [14] = Metabolic clearance in dog hepatocytes measured per 10^6 cells; type: ADME, cell-based, Canis lupus familiaris, Hepatocyte; conditions: read-out: CLH
# [15] = Metabolic clearance in rat hepatocytes measured per 10^6 cells; type: ADME, cell-based, Hepatocyte; conditions: read-out: CLH
# [16] = Cmax in dog at 10 mg/kg, po; type: ADME, organism-based, Canis lupus familiaris; design: dose 10 mg/kg, route oral; conditions: in vivo; in short: as §2
# Rattus norvegicus [17] = assay: In vivo intrinsic biliary clearance in rat; type: ADME, organism-based, Bile
# [18] = Metabolic clearance in monkey hepatocytes measured per 10^6 cells; type: ADME, cell-based, Macaca mulatta, Hepatocyte; conditions: rhesus monkey, read-out: CLH
# [19] = Clearance in dog at 2 mg/kg, iv; type: ADME, organism-based, Canis lupus familiaris; design: dose 2 mg/kg, route intravenous; conditions: in vivo; in short: as §2
# [20] = Oral bioavailability in dog at 10 mg/kg; type: ADME, organism-based, Canis lupus familiaris; conditions: in vivo
# [21] = Clearance in monkey at 2 mg/kg, iv; type: ADME, organism-based, Macaca mulatta; design: dose 2 mg/kg, route intravenous; conditions: rhesus monkey, in vivo; in short: as §2
# [22] = Half life in monkey at 2 mg/kg, iv; type: ADME, organism-based, Macaca mulatta; design: dose 2 mg/kg, route intravenous; conditions: rhesus monkey, in vivo; in short: as §2
# [23] = Plasma clearance in rat at 5 mg/kg, iv measured after 24 hrs by LC-MS analysis; type: ADME, organism-based; design: dose 5 mg/kg, route intravenous
# In short: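 Bile duct-cannulated rats received a single iv dose of 5 mg/kg. Average plasma clearance was determined, and parent drug was quantified in bile and urine collected over 24 h.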
# Rattus norvegicus [24] = species on record: Rattus norvegicus; assay: Clearance in rat; conditions: in vivo
# Rattus norvegicus [25] = assay: Oral bioavailability in rat; conditions: in vivo
# Mus musculus [26] = assay: Antiallergic inflammatory activity in oxazolone induced contact hypersensitivity mouse model assessed as reduction ear swelling at 3 mg/kg, po prior to oxazolone and 7 hrs post challenge measured after 24 hrs; type: functional
# In short: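 Mice sensitized on the shaved abdomen with 2% oxazolone in ethanol one week before challenge. Dosed orally 1 h before the left ear was challenged with 10 μL of 2% oxazolone (ethanol on the right ear as control), then redosed 7 h after challenge. Ear thickness measured by micrometer; swelling taken as 24 h post-challenge minus pre-challenge thickness. Unpaired t test.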
compound,measurement,setting,value
C[C@@H]1C[C@H]2[C@@H]3CCC4=CC(=O)C=C[C@]4(C)[C@@]3(F)[C@@H](O)C[C@]2(C)[C@@]1(O)C(=O)CO,inhibition,Mus musculus [1],Active
Cc1c(-c2cn(Cc3ccccc3)c(=O)c3ccccc23)c2cc(F)ccc2n1CC(=O)O,IC50,[2],14 nM
Cc1c(-c2ccc(=O)n(CCCC(F)(F)F)c2)c2cc(F)ccc2n1CC(=O)O,IC50,[2],16 nM
Cc1c(Cc2ccc(=O)n(CC(F)(F)F)n2)c2cc(F)ccc2n1CC(=O)O,IC50,[2],18 nM
Cc1c(Cc2ccc(=O)n(CCCC(F)(F)F)c2)c2cc(F)ccc2n1CC(=O)O,IC50,[2],150 nM
Cc1c(-c2ccc(=O)n(C(C)C)c2)c2cc(F)ccc2n1CC(=O)O,IC50,[2],70 nM
Cc1c(-c2cn(Cc3ccccc3)c(=O)c3c2CCCC3)c2cc(F)ccc2n1CC(=O)O,IC50,[2],192 nM
Cc1c(-c2ccc(=O)n(Cc3ccccc3)c2)c2cc(F)ccc2n1CC(=O)O,bioavailability,[3],< 10%
same,clearance,[4],15 mL/min/kg
Cc1c(-c2ccc(=O)n(Cc3cccc(F)c3F)c2)c2cc(F)ccc2n1CC(=O)O,IC50,[2],0.8 nM
Cc1c(Cc2ccc(=O)n(Cc3ccc(F)cc3)n2)c2cc(F)ccc2n1CC(=O)O,IC50,[2],6 nM
Cc1c(Cc2ccc(=O)n(Cc3ccc(F)cc3F)n2)c2cc(F)ccc2n1CC(=O)O,dose excreted at 24 h,[5],> 90%
same,CLH,Hepatocyte [6],< 1 µL/min/µg
same,dose excreted at 24 h,[7],27%
same,Vd,[8],0.4 L/kg
same,Vd,[9],0.4 L/kg
same,Cmax,[10],246 ng/mL
same,bioavailability,[11],12%
same,CLH,Hepatocyte [12],< 2.6 µL/min/µg
same,half-life,[13],2.3 h
same,hepatocyte CLint,[14],< 5 µL/min/1e6 cells
same,hepatocyte CLint,[15],< 5 µL/min/1e6 cells
same,Cmax,[16],716 ng/mL
same,CL,Rattus norvegicus [17],3.8 mL/min/kg
same,hepatocyte CLint,[18],< 5 µL/min/1e6 cells
same,clearance,[19],20 mL/min/kg
same,bioavailability,[20],8%
same,clearance,[21],21 mL/min/kg
same,half-life,[22],2.3 h
same,clearance,[23],14 mL/min/kg
Cc1c(-c2cn(CCCC(F)(F)F)c(=O)c3ccccc23)c2cc(F)ccc2n1CC(=O)O,clearance,Rattus norvegicus [24],35 mL/min/kg
same,bioavailability,Rattus norvegicus [25],< 5%
same,inhibition in vivo at 3 mg/kg,Mus musculus [26],30.4%
same,IC50,[2],1 nM
Cc1c(Cc2ccc(=O)n(CC(F)(F)F)c2)c2cc(F)ccc2n1CC(=O)O,bioavailability,[3],20%
same,IC50,[2],52 nM
same,clearance,[4],7 mL/min/kg
Cc1c(Cc2ccc(=O)n(Cc3cc(F)ccc3F)n2)c2cc(F)ccc2n1CC(=O)O,IC50,[2],2 nM
Cc1c(-c2ccc(=O)n(CC(F)(F)F)c2)c2cc(Cl)ccc2n1CC(=O)O,IC50,[2],148 nM
Cc1c(-c2ccc(=O)n(Cc3c(F)cccc3F)c2)c2cc(F)ccc2n1CC(=O)O,IC50,[2],6 nM
Cc1c(-c2ccc(=O)n(C(C)C)c2)c2ccccc2n1CC(=O)O,IC50,[2],556 nM
Cc1c(-c2cn(CC(F)(F)F)c(=O)c3ccccc23)c2cc(F)ccc2n1CC(=O)O,clearance,Rattus norvegicus [24],20 mL/min/kg
same,bioavailability,Rattus norvegicus [25],35%
same,inhibition in vivo at 3 mg/kg,Mus musculus [26],32.8%
Cc1c(Cc2ccc(=O)n(Cc3ccc(F)cc3F)c2)c2cc(F)ccc2n1CC(=O)O,bioavailability,[3],4%
same,IC50,[2],4 nM
same,clearance,[4],32 mL/min/kg
Cc1c(-c2ccc(=O)n(CC(F)(F)F)c2)c2cc(F)ccc2n1CC(=O)O,IC50,[2],84 nM
Cc1c(-c2cn(CC(F)(F)F)c(=O)c3c2CCCC3)c2cc(F)ccc2n1CC(=O)O,IC50,[2],1000 nM
Cc1c(Cc2ccc(=O)n(Cc3cccc(F)c3)n2)c2cc(F)ccc2n1CC(=O)O,IC50,[2],8 nM
COc1ccc2c(c1)c(-c1ccc(=O)n(CC(F)(F)F)c1)c(C)n2CC(=O)O,IC50,[2],2000 nM
Cc1c(-c2ccc(=O)n(C(C)C)c2)c2cc(Cl)ccc2n1CC(=O)O,IC50,[2],195 nM
Cc1c(-c2cn(CC(C)(C)C)c(=O)c3ccccc23)c2cc(F)ccc2n1CC(=O)O,inhibition in vivo at 3 mg/kg,Mus musculus [26],47.4%
Cc1ccc2c(c1)c(-c1ccc(=O)n(CC(F)(F)F)c1)c(C)n2CC(=O)O,IC50,[2],1120 nM
Cc1c(-c2ccc(OCCCC(F)(F)F)nc2)c2cc(F)ccc2n1CC(=O)O,IC50,[2],689 nM
Cc1c(-c2ccc(=O)n(Cc3ccc(F)cc3F)c2)c2cc(F)ccc2n1CC(=O)O,IC50,[2],17 nM
Cc1c(Cc2ccc(=O)n(CCCC(F)(F)F)n2)c2cc(F)ccc2n1CC(=O)O,IC50,[2],11 nM
Cc1c(-c2ccc(=O)n(Cc3c(F)cccc3F)c2)c2ccccc2n1CC(=O)O,IC50,[2],21 nM

# — ChEMBL document CHEMBL3232705, “Discovery of isoquinolinone indole acetic acids as antagonists of chemoattractant receptor homologous molecule expressed on Th2 cells (CRTH2) for the treatment of allergic inflammatory diseases” (J Med Chem, 2014)
